# Published values from different studies.
# Protocols differ between the studies behind these lines.
# Target: Serine/threonine-protein kinase MRCK beta (CDC42BPB, Homo sapiens, UniProt Q9Y5S2)
SMILES,assay,setting,quantity,result
CSc1cccnc1N1CCN(Cc2nc3ccccc3[nH]2)CC1,"cell-free assay, competition with immobilised ligand",1 µM,remaining binding,100%
Cc1cc(NC(=O)c2cccc3cc(-c4cccc5[nH]nc(N)c45)ccc23)ccc1F,"enzyme activity, inhibitor",0.1 µM,activity vs control,100%
Cc1c(C(=O)O)cc(-c2ccc(C3CCNCC3)cc2)c2ccc(-c3ccc(C(F)(F)F)cc3)cc12,"cell-free assay, competition with immobilised ligand",1 µM,remaining binding,100%
CCN(CC)CCNC(=O)c1c(C)[nH]c(/C=C2\C(=O)Nc3ccc(F)cc32)c1C,"enzyme activity, inhibitor",0.3 µM,inhibition,8%
N#CCCc1ccc2c(c1)-c1[nH]c3ccc([N+](=O)[O-])cc3c1CC(=O)N2,cell-free assay,0.5 µM,remaining signal,54.1%
COc1cc2ncnc(Nc3ccc(Oc4ccccc4)c(C)c3C)c2cc1OC,"enzyme activity, inhibitor",1 µM,inhibition,2%
Cc1ccc(C(=O)Nc2ccc(CN3CCN(C)CC3)c(C(F)(F)F)c2)cc1C#Cc1cnc2cccnn12,"enzyme activity, inhibitor",23.5 nM,remaining activity,95%
CN(c1ccnc(CNc2nc(Nc3ccc4c(c3)CC(=O)N4)ncc2C(F)(F)F)n1)S(C)(=O)=O,"cell-free assay, competition with immobilised ligand",1 µM,remaining binding,100%
Cc1ccc(Nc2nccc(N(C)c3ccc4c(C)n(C)nc4c3)n2)cc1S(N)(=O)=O,"enzyme activity, inhibitor",0.3 µM,inhibition,9%
Cc1nc(N2CC[C@@H](O)C2)ncc1-c1cc(C(F)(F)F)cc2[nH]ncc12,"cell-free assay, competition with immobilised ligand",1 µM,remaining binding,100%
CC(C)(C)c1nc2c(s1)c1nc(N)ncc1c1ccc(NS(=O)(=O)c3c(F)cccc3F)c(F)c12,"enzyme activity, inhibitor, radiometric",1 µM,remaining activity,100%
CC/C(=N\NC(=O)C(C)Nc1ccccc1)c1ccc(O)c(C)c1O (centres unmarked),"enzyme activity, inhibitor",0.1 µM,inhibition,7.1%
CCCOc1ccc(OC)c(F)c1C(=O)c1ccc(C(=O)N[C@@H]2CNC[C@H]2NC(=O)c2ccc3[nH]ncc3c2)cc1,"enzyme activity, inhibitor",0.1 µM,remaining activity,34%
Oc1cccc(-c2nc(N3CCOCC3)c3oc4ncccc4c3n2)c1,cell-free assay,0.5 µM,remaining signal,99.4%
Cc1c(NC(=O)c2cc(C(N)=O)nc3cc(F)ccc23)c(C(F)(F)F)nn1Cc1ccc(C#N)cc1,"cell-free assay, competition with immobilised ligand",1 µM,remaining binding,100%
Nc1ncnc2occ(-c3ccc(NC(=O)Nc4cc(C(F)(F)F)ccc4F)cc3)c12,"enzyme activity, inhibitor",20 µM,remaining activity,33%
Cc1ccc(NC(=O)c2ccc(C)c(C(F)(F)F)c2)cc1C#Cc1nn(C2CCC(O)CC2)c2ncnc(N)c12 (centres unmarked),cell-free assay,10 µM,remaining signal,87%
CCN(CC)CCNC(=O)c1c(C)[nH]c(/C=C2\C(=O)Nc3ccc(Cl)cc32)c1C,"enzyme activity, inhibitor",0.5 µM,remaining activity,96.1%
CCOC(=O)c1cc2cc(-c3cc(C(=O)NCc4ccc(C(=O)O)cc4)nn3C)ccc2[nH]1,"cell-free assay, competition with immobilised ligand",0.1 µM,remaining binding,88%
CNC(=O)c1cc(Oc2ccc(NC(=O)Nc3ccc(Cl)c(C(F)(F)F)c3)cc2)ccn1,"enzyme activity, inhibitor",0.3 µM,inhibition,12%
O=C(Nc1cnn(-c2csc(C(=O)NC3COC3)c2)c1)Nc1ccccc1Cl,"enzyme activity, inhibitor",5 µM,remaining activity,97.1%
O=C1c2ccccc2-c2n[nH]c3cccc1c23,"enzyme activity, inhibitor",0.5 µM,activity vs control,97.2%
CN1CCN(c2cnc3c(C4CCN(C(=O)c5ccc(OC(F)(F)F)cc5N)CC4)ncnc3c2)CC1,"cell-free assay, competition with immobilised ligand",1 µM,remaining binding,100%
CC(C)(O)[C@H]1CC[C@H](Nc2ccc3ncc(-c4cccc(C(F)(F)F)c4)n3n2)CC1,"enzyme activity, inhibitor",1 µM,remaining activity,98.9%
CN([C@@H]1CCc2c(CC(=O)O)c3cc(S(C)(=O)=O)ccc3n2C1)S(=O)(=O)c1ccc(F)cc1,"cell-free assay, competition with immobilised ligand",1 µM,remaining binding,100%
CCCCNc1ncc2c(-c3ccc(F)cc3)nn(C[C@H]3CC[C@H](N)CC3)c2n1,"target engagement in cells, inhibitor, chemoproteomics",20 mM,inhibition,3.6%
